Test results as given in ChEMBL document CHEMBL4041500, “Attenuation of Mycobacterium species through direct and macrophage mediated pathway by unsymmetrical diaryl urea” (Eur J Med Chem, 2017).
In brackets after ≈: the same amount, converted by molar mass. Activity calls are given as the source filed them. No cut-off for these calls is given here.

Experiments:
[1] = test system: Mycobacterium tuberculosis; test: Antimycobacterial activity against Mycobacterium tuberculosis MC2 6030 after 2 to 3 weeks by agar plate method; assay type: functional
In short: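 Strain mc²6030 is a pantothenate auxotroph lacking RD1, grown at 37 °C in Sauton's medium plus 20 μg/ml pantothenic acid. Serial 10-fold dilutions of actively growing culture were plated on 7H10/OADC agar with 20 μg/ml pantothenic acid and increasing compound concentrations, from 10 mg/ml DMSO stocks. Plates were held 2–3 weeks at 37 °C. MIC was the concentration inhibiting 99% of growth; isoniazid served as control.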

[2] = test system: Mycolicibacterium smegmatis; test: Inhibition of alpha-mycolic acid biosynthesis in Mycobacterium smegmatis MC2 155 assessed as reduction in [1-14C]acetate incorporation at 5 times antibacterial MIC preincubated for 90 mins followed by [1-14C]acetate addition measured after 1 hr by liquid scintillation counting based TLC method; assay type: functional; conditions: str. MC2 155
[3] = test system: Mycolicibacterium smegmatis; test: Antimycobacterial activity against Mycobacterium smegmatis MC2 155 infected in Balb/c mouse peritoneal macrophages assessed as downregulation of IL-10 mRNA expression at 5 ug/ml after 6 hrs RT-PCR method; assay type: functional; conditions: str. MC2 155
In short: (§1)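 BALB/c peritoneal macrophages were cultured 48 h in RPMI-1640 with 10% FBS. Cells at 2 × 10⁶/ml were infected with mid-log, PBS-washed mc²155 at a macrophage:bacteria ratio of 1:10 for 6 h, then washed three times. Compound was added at 5 µg/mL for another 6 h. Total RNA was taken up in Trizol, 1 µg was used for cDNA, and PCR ran 40 cycles (94 °C 45 s, 60 °C 1 min, 72 °C 1 min).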

[4] = test system: Mycolicibacterium smegmatis; test: Antimycobacterial activity against Mycobacterium smegmatis MC2 155 after 48 hrs by serial dilution method; assay type: functional; conditions: str. MC2 155, 48 h
In short: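 M. smegmatis grown in Middlebrook 7H9 with 10% albumin–dextrose complex and 0.03% Tween80 at 37 °C. Twofold serial dilutions of compound were combined with mid-log culture diluted to OD570 0.01, giving a final range of […] in 7H9 broth. Incubated in ambient air at 37 °C for 48 h. MIC taken as the lowest concentration preventing visible growth.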

Peritoneal macrophage = test: Cytotoxicity against Balb/c mouse peritoneal macrophages assessed as reduction in cell viability after 48 hrs by MTT assay; assay type: cell-based
In short: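 Murine peritoneal macrophages, 1 × 10^6 cells/well, exposed to compound at 0.1 to 250 µg/ml in RPMI-1640 with 10% FBS for 48h. MTT (5 mg/ml) added for 3 h at 37°C, formazan dissolved in 0.04M HCl in isopropanol for 15 min at room temperature, absorbance read at 570 nm. IC50 (50% loss of viability) taken from a dose–response curve of percentage activity versus log10 concentration.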

[5] = test system: Mycolicibacterium smegmatis; test: Inhibition of alpha'-mycolic acid biosynthesis in Mycobacterium smegmatis MC2 155 assessed as reduction in [1-14C]acetate incorporation at 5 times antibacterial MIC preincubated for 90 mins followed by [1-14C]acetate addition measured after 1 hr by liquid scintillation counting based TLC method; assay type: functional; conditions: str. MC2 155
[6] = test system: Mycolicibacterium smegmatis; test: Antimycobacterial activity against Mycobacterium smegmatis MC2 155 infected in Balb/c mouse peritoneal macrophages assessed as upregulation of IFN-gamma mRNA expression at 5 ug/ml after 6 hrs RT-PCR method; assay type: functional; conditions: str. MC2 155; in short: as §1
[7] = test system: Mycobacterium tuberculosis; test: Antimycobacterial activity against Mycobacterium tuberculosis H37Rv ATCC 27294 after 7 days by microplate alamar blue assay; assay type: functional; conditions: H37Rv ATCC 27294, 168 h
In short: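 MABA run in 7H12 medium in 96-well plates for 7 days at 37 °C. Alamar Blue and Tween 80 were then added for a further 24 h. Fluorescence was read at 530/590 nm. MIC was the lowest concentration giving a 90% fluorescence (or luminescence) reduction versus controls. Luciferase reporter strains or intracellular ATP were used for compounds with background fluorescence. Isoniazid and rifampin were run as controls.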

[8] = test system: Mycolicibacterium smegmatis; test: Antimycobacterial activity against Mycobacterium smegmatis MC2 155 infected in Balb/c mouse peritoneal macrophages assessed as upregulation of IL-12 mRNA expression at 5 ug/ml after 6 hrs RT-PCR method; assay type: functional; conditions: str. MC2 155; in short: as §1
[9] = test system: Mycolicibacterium smegmatis; test: Inhibition of fattyacid biosynthesis in Mycobacterium smegmatis MC2 155 assessed as reduction in [1-14C]acetate incorporation at 5 times antibacterial MIC preincubated for 90 mins followed by [1-14C]acetate addition measured after 1 hr by liquid scintillation counting based TLC method; assay type: functional; conditions: str. MC2 155
[10] = test system: Mycolicibacterium smegmatis; test: Antimycobacterial activity against Mycobacterium smegmatis MC2 155 infected in Balb/c mouse peritoneal macrophages assessed as increase in iNOS2 mRNA expression at 5 ug/ml after 6 hrs RT-PCR method; assay type: functional; conditions: str. MC2 155; in short: as §1
[11] = test system: Mycolicibacterium smegmatis; test: Inhibition of epoxy-mycolic acid biosynthesis in Mycobacterium smegmatis MC2 155 assessed as reduction in [1-14C]acetate incorporation at 5 times antibacterial MIC preincubated for 90 mins followed by [1-14C]acetate addition measured after 1 hr by liquid scintillation counting based TLC method; assay type: functional; conditions: str. MC2 155
HepG2 = test: Cytotoxicity against human HepG2 cells assessed as reduction in cell viability after 72 hrs by MTT assay; assay type: cell-based; conditions: hepg2, 72 h
In short: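 HepG2 cells grown in Eagle's MEM with 10% FBS at 37 °C and 5% CO2. Cells were scraped, resuspended at ~1 × 10^6 cells/mL, plated and left 24 h, then exposed to compound at 400 to 0.2 µg/mL for 72 h. Viability read by MTT assay. IC50 (50% loss of viability) taken from a dose–response curve versus log10 concentration.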

Compound | MIC99 [1] | inhibition [2] | Activity [3] | MIC [4] | Activity (Peritoneal macrophage) | inhibition [5] | Activity [6] | MIC90 [7] | Activity [8] | inhibition [9] | Activity [10] | inhibition [11] | Activity (HepG2)
CC(C)=CCOc1cccc(NC(=O)Nc2cccc([N+](=O)[O-])c2)c1 | 2 mg/L (≈ 5.86 µM) | inactive | Active | 3.21 mg/L (≈ 9.4 µM) | 94.1 µg/mL | inactive | inactive | 6 mg/L (≈ 17.6 µM) | inactive | inactive | Active | Active | 113.7 µg/mL
CC(C)=CCOc1cccc(NC(=O)Nc2cccc(C#N)c2)c1 |  | inactive | Active | 25 mg/L (≈ 77.8 µM) | 159.4 µg/mL | inactive | Active | 9.2 mg/L (≈ 28.6 µM) | Active | inactive | Active | Active | 172.6 µg/mL
CCCCOc1ccc(NC(=O)Nc2ccccc2C)cc1 | 100 mg/L (≈ 335 µM) | inactive |  | 100 mg/L (≈ 335 µM) | 125.7 µg/mL | inactive |  | 7 mg/L (≈ 23.5 µM) |  | inactive |  | Active | 130.5 µg/mL
CC(C)=CCOc1cccc(NC(=O)Nc2cccc(C(=O)O)c2)c1 |  | inactive |  | 12.5 mg/L (≈ 36.7 µM) | 120.4 µg/mL | inactive |  | 16.5 mg/L (≈ 48.5 µM) |  | inactive |  | Active | 132.6 µg/mL
CC(C)=CCOc1cccc(NC(=O)Nc2ccccc2C)c1 | 1 mg/L (≈ 3.22 µM) | inactive | Active | 12.5 mg/L (≈ 40.3 µM) | 140.5 µg/mL | inactive | Active | 5.2 mg/L (≈ 16.8 µM) | Active | inactive | Active | Active | 163.4 µg/mL
CC(C)=CCOc1ccc(NC(=O)Nc2ccccc2)cc1 | 30 mg/L (≈ 101 µM) | inactive |  | 25 mg/L (≈ 84.4 µM) | 109.5 µg/mL | inactive |  | 43.1 mg/L (≈ 145 µM) |  | inactive |  | inactive | 124.7 µg/mL
